Measurements: ChEMBL document CHEMBL2093137, “WHO-TDR NTD Screening”
Values after ≈ are worked out from the molar mass of the structure shown. Values belong to the compound of their own block, whether it stands above or below them.

How the values were obtained:
[1] = WHO-TDR: Cytotoxicity; type: toxicity, cell-based; settings: human, MRC5 cells
Schistosoma mansoni = experiment: WHO-TDR: Schistosomiasis; type: functional; parameters: concentration or dose not given beside the values
Outline: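 Percent inhibition and IC50 describe activity against whole Schistosoma mansoni worms of the Puerto Rican strain, tested as larvae and/or adults. The compounds screened were a diverse set of 10,000 from Life Chemicals, filtered for drug-likeness and reactive groups. Testing followed previously published standard procedures, with a reference drug as positive control.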

Leishmania infantum = experiment: WHO-TDR: Leishmaniasis; type: functional, organism-based, Mus musculus; settings: Macrophage
Outline: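 A diverse library of 10,000 compounds from Life Chemicals, filtered for drug-likeness and reactive groups, was screened against whole organisms. The targets were intracellular amastigotes of Leishmania infantum MHOM/MA(BE)/67 growing in murine peritoneal macrophages. Previously published standard procedures were followed, with a reference drug as positive control. Antiparasitic potency is given as IC50.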

Plasmodium falciparum K1 = experiment: WHO-TDR: Malaria; type: functional, organism-based, Homo sapiens; settings: Erythrocyte
Outline: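 A diverse library of 10,000 compounds from Life Chemicals, filtered for drug-likeness and reactive groups, was screened against the intra-erythrocytic Plasmodium falciparum K1 strain in human red blood cells. Previously published standard procedures were followed, with a reference drug as positive control. Antiplasmodial potency is given as IC50.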

[2] = tested on: Trypanosoma brucei brucei; experiment: WHO-TDR: Human African Trypanosomiasis (HAT); type: functional, organism-based; settings: Squib-427
Outline: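 A diverse library of 10,000 compounds from Life Chemicals, filtered for drug-likeness and reactive groups, was screened against bloodstream forms of Trypanosoma brucei Squib 427 strain in a whole-organism assay. Previously published standard procedures were followed, with reference drugs serving as positive controls. Antiparasitic potency is given as IC50.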

Trypanosoma cruzi = experiment: WHO-TDR: Chagas disease; type: functional, organism-based, Homo sapiens; settings: MRC5
Outline: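 A diverse library of 10,000 compounds from Life Chemicals, filtered for drug-likeness and reactive groups, was screened against intracellular amastigotes of Trypanosoma cruzi Tulahuen CL2 beta-galactosidase strain. The parasites were grown in MRC-5SV2 human lung fibroblast host cells, and a reference drug served as positive control under previously published standard procedures. Antiparasitic potency is given as IC50.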

Onchocerca lienalis = experiment: WHO-TDR: Onchocerciasis; type: functional; parameters: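 at 12.5 µM on microfilariae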
Outline: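 Percent inhibition and IC50 describe activity against microfilariae of Onchocerca ochengi or Onchocerca lienalis, used as animal-pathogen substitutes for the human parasite. The compounds tested made up a 10,000-member diverse library from Life Chemicals.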

Structure (SMILES): COc1ccc(S(=O)(=O)NCC(c2cccnc2)N2CCN(Cc3ccccc3)CC2)cc1C (configuration not stated)
IC50 [1]: > 14.4 µg/mL | % Inhibition (Schistosoma mansoni): 0% | IC50 (Leishmania infantum): 7.47 µg/mL (≈ 15.5 µM) | IC50 (Plasmodium falciparum K1): 1.81 µg/mL (≈ 3.78 µM) | IC50 [2]: 5.04 µg/mL (≈ 10.5 µM) | IC50 (Trypanosoma cruzi): 0.835 µg/mL (≈ 1.74 µM) | % Inhibition (Onchocerca lienalis): 0%

Structure (SMILES): CN(C)CCCN(C(=O)CCOc1ccccc1)c1nc2c(F)cccc2s1
IC50 [1]: 1.94 µg/mL (≈ 4.83 µM) | % Inhibition (Schistosoma mansoni): 0% | IC50 (Leishmania infantum): 4.25 µg/mL (≈ 10.6 µM) | IC50 (Plasmodium falciparum K1): 8.18 µg/mL (≈ 20.4 µM) | IC50 [2]: 4.25 µg/mL (≈ 10.6 µM) | IC50 (Trypanosoma cruzi): 0.409 µg/mL (≈ 1.02 µM) | % Inhibition (Onchocerca lienalis): 0%

Structure (SMILES): CN(C)CCCN(C(=O)c1ccc(Br)s1)c1nc2cc3c(cc2s1)OCCO3
IC50 [1]: 3.06 µg/mL (≈ 6.35 µM) | % Inhibition (Schistosoma mansoni): 0% | IC50 (Leishmania infantum): 5.04 µg/mL (≈ 10.4 µM) | IC50 (Plasmodium falciparum K1): 2.42 µg/mL (≈ 5.02 µM) | IC50 [2]: 5.04 µg/mL (≈ 10.4 µM) | IC50 (Trypanosoma cruzi): 0.933 µg/mL (≈ 1.93 µM) | % Inhibition (Onchocerca lienalis): 6.7%

Structure (SMILES): NC(=O)c1ccc(NC(=O)c2c[nH]c(=O)n(-c3ccc(F)cc3)c2=O)cc1
IC50 [1]: > 11 µg/mL | % Inhibition (Schistosoma mansoni): 0% | IC50 (Leishmania infantum): 0.358 µg/mL (≈ 0.971 µM) | IC50 (Plasmodium falciparum K1): > 11 µg/mL | IC50 [2]: > 11 µg/mL | IC50 (Trypanosoma cruzi): > 11 µg/mL | % Inhibition (Onchocerca lienalis): 0%

Structure (SMILES): COC(=O)c1c(NC(=O)c2nc3ccccc3s2)sc2c1CC(C)(C)NC2(C)C
IC50 [1]: > 12.9 µg/mL | % Inhibition (Schistosoma mansoni): 0% | IC50 (Leishmania infantum): > 12.9 µg/mL | IC50 (Plasmodium falciparum K1): > 12.9 µg/mL | IC50 [2]: 0.216 µg/mL (≈ 0.503 µM) | IC50 (Trypanosoma cruzi): > 12.9 µg/mL | % Inhibition (Onchocerca lienalis): -1%

Structure (SMILES): CCNc1cc(C)nc(Nc2ccc(NS(=O)(=O)c3ccc4nc(C)sc4c3)cc2)n1
IC50 [1]: 0.543 µg/mL (≈ 1.19 µM) | % Inhibition (Schistosoma mansoni): 58.3% | IC50 (Leishmania infantum): > 13.6 µg/mL | IC50 (Plasmodium falciparum K1): 1.18 µg/mL (≈ 2.6 µM) | IC50 [2]: 4.31 µg/mL (≈ 9.49 µM) | IC50 (Trypanosoma cruzi): 0.404 µg/mL (≈ 0.889 µM) | % Inhibition (Onchocerca lienalis): 33.4%

Structure (SMILES): O=C(CSc1nnc(NC(=O)c2cc(Cl)ccc2Cl)s1)Nc1ccc2c(c1)OCO2
IC50 [1]: 1.94 µg/mL (≈ 4.02 µM) | % Inhibition (Schistosoma mansoni): 0% | IC50 (Leishmania infantum): 4.25 µg/mL (≈ 8.8 µM) | IC50 (Plasmodium falciparum K1): 8.18 µg/mL (≈ 16.9 µM) | IC50 [2]: 4.25 µg/mL (≈ 8.8 µM) | IC50 (Trypanosoma cruzi): 0.409 µg/mL (≈ 0.847 µM) | % Inhibition (Onchocerca lienalis): 13.3%

Structure (SMILES): CN(C)CCCN(C(=O)c1ccccc1F)c1nc2c(Cl)cccc2s1
IC50 [1]: 3.81 µg/mL (≈ 9.73 µM) | % Inhibition (Schistosoma mansoni): 0% | IC50 (Leishmania infantum): 4.16 µg/mL (≈ 10.6 µM) | IC50 (Plasmodium falciparum K1): 0.848 µg/mL (≈ 2.16 µM) | IC50 [2]: 0.237 µg/mL (≈ 0.605 µM) | IC50 (Trypanosoma cruzi): 4.41 µg/mL (≈ 11.3 µM) | % Inhibition (Onchocerca lienalis): 13.3%

Structure (SMILES): COc1ccc(CCNC(=O)CSc2nnc(NC(=O)c3cc(Cl)ccc3Cl)s2)cc1OC
IC50 [1]: 0.526 µg/mL (≈ 0.997 µM) | % Inhibition (Schistosoma mansoni): 8.3% | IC50 (Leishmania infantum): 4.54 µg/mL (≈ 8.61 µM) | IC50 (Plasmodium falciparum K1): 0.398 µg/mL (≈ 0.755 µM) | IC50 [2]: 0.352 µg/mL (≈ 0.668 µM) | IC50 (Trypanosoma cruzi): 0.239 µg/mL (≈ 0.452 µM) | % Inhibition (Onchocerca lienalis): 13.3%

Structure (SMILES): CC(C)(C)C(=O)Nc1nnc(SCC(=O)Nc2ccc(Cl)c(Cl)c2)s1
IC50 [1]: 2.84 µg/mL (≈ 6.78 µM) | % Inhibition (Schistosoma mansoni): 0% | IC50 (Leishmania infantum): 4.51 µg/mL (≈ 10.7 µM) | IC50 (Plasmodium falciparum K1): 1.13 µg/mL (≈ 2.69 µM) | IC50 [2]: 0.456 µg/mL (≈ 1.09 µM) | IC50 (Trypanosoma cruzi): 4.66 µg/mL (≈ 11.1 µM) | % Inhibition (Onchocerca lienalis): 0%

Structure (SMILES): O=C(Cc1ccccc1)Nc1nnc(SCC(=O)NC2CCCC2)s1
IC50 [1]: 3.82 µg/mL (≈ 10.1 µM) | % Inhibition (Schistosoma mansoni): 0% | IC50 (Leishmania infantum): 3.96 µg/mL (≈ 10.5 µM) | IC50 (Plasmodium falciparum K1): 0.609 µg/mL (≈ 1.62 µM) | IC50 [2]: 0.382 µg/mL (≈ 1.01 µM) | IC50 (Trypanosoma cruzi): 4.16 µg/mL (≈ 11.1 µM) | % Inhibition (Onchocerca lienalis): 6.7%

Structure (SMILES): CCn1/c(=N\C(=O)c2ccc(C(C)=O)cc2)sc2cc(C)ccc21
IC50 [1]: > 10.2 µg/mL | % Inhibition (Schistosoma mansoni): 0% | IC50 (Leishmania infantum): > 10.2 µg/mL | IC50 (Plasmodium falciparum K1): > 10.2 µg/mL | IC50 [2]: > 10.2 µg/mL | IC50 (Trypanosoma cruzi): 0.321 µg/mL (≈ 0.948 µM) | % Inhibition (Onchocerca lienalis): 80%

Structure (SMILES): CN(C)CCCN(C(=O)c1ccc2c(c1)CCCC2)c1nc2ccc(Br)cc2s1
IC50 [1]: 2.1 µg/mL (≈ 4.44 µM) | % Inhibition (Schistosoma mansoni): 66.7% | IC50 (Leishmania infantum): 0.791 µg/mL (≈ 1.67 µM) | IC50 (Plasmodium falciparum K1): 1.16 µg/mL (≈ 2.46 µM) | IC50 [2]: 0.483 µg/mL (≈ 1.02 µM) | IC50 (Trypanosoma cruzi): 3.21 µg/mL (≈ 6.78 µM) | % Inhibition (Onchocerca lienalis): 0%

More lines, main results first:

IC50 (Leishmania infantum): 4.56 µg/mL (≈ 9.71 µM) | IC50 (Plasmodium falciparum K1): 4.68 µg/mL (≈ 9.97 µM) | IC50 [2]: > 14.1 µg/mL
Structure (SMILES): CCOC(=O)c1c(NC(=O)Cn2c(-n3nc(C)cc3C)nc(CC)cc2=O)sc2c1CCC2
IC50 [1]: > 14.1 µg/mL | % Inhibition (Schistosoma mansoni): 0% | IC50 (Trypanosoma cruzi): 0.749 µg/mL (≈ 1.6 µM) | % Inhibition (Onchocerca lienalis): 0%

IC50 (Leishmania infantum): > 15 µg/mL | IC50 (Plasmodium falciparum K1): > 15 µg/mL | IC50 [2]: > 15 µg/mL
Structure (SMILES): C=CCn1/c(=N/C(=O)c2ccccc2I)sc2cc(S(C)(=O)=O)ccc21
IC50 [1]: > 15 µg/mL | % Inhibition (Schistosoma mansoni): 100% | IC50 (Trypanosoma cruzi): > 15 µg/mL | % Inhibition (Onchocerca lienalis): 20%

IC50 (Leishmania infantum): 3.43 µg/mL (≈ 9.71 µM) | IC50 (Plasmodium falciparum K1): 2.4 µg/mL (≈ 6.79 µM) | IC50 [2]: 3.39 µg/mL (≈ 9.6 µM)
Structure (SMILES): CCNc1cc(C)nc(Nc2ccc(NC(=O)CC3CCCC3)cc2)n1
IC50 [1]: 3.23 µg/mL (≈ 9.13 µM) | % Inhibition (Schistosoma mansoni): 66.7% | IC50 (Trypanosoma cruzi): 0.299 µg/mL (≈ 0.846 µM) | % Inhibition (Onchocerca lienalis): -1%

IC50 (Leishmania infantum): 4.87 µg/mL (≈ 9.71 µM) | IC50 (Plasmodium falciparum K1): > 9.73 µg/mL | IC50 [2]: 0.487 µg/mL (≈ 0.971 µM)
Structure (SMILES): CN(CC1CCCO1)S(=O)(=O)c1ccc(C(=O)Nc2nc3c(s2)CSc2ccccc2-3)cc1 (configuration not stated)
IC50 [1]: 3 µg/mL (≈ 5.99 µM) | % Inhibition (Schistosoma mansoni): 41.7% | IC50 (Trypanosoma cruzi): 0.521 µg/mL (≈ 1.04 µM) | % Inhibition (Onchocerca lienalis): 13.3%

IC50 (Leishmania infantum): 4.69 µg/mL (≈ 9.71 µM) | IC50 (Plasmodium falciparum K1): 4.28 µg/mL (≈ 8.87 µM) | IC50 [2]: 0.493 µg/mL (≈ 1.02 µM)
Structure (SMILES): CCN(CC)c1ccc(NC(=O)Cc2csc(NC(=O)c3cc(OC)cc(OC)c3)n2)c(C)c1
IC50 [1]: > 14.5 µg/mL | % Inhibition (Schistosoma mansoni): 0% | IC50 (Trypanosoma cruzi): 1 µg/mL (≈ 2.08 µM) | % Inhibition (Onchocerca lienalis): 20%

IC50 (Leishmania infantum): > 7 µg/mL | IC50 (Plasmodium falciparum K1): > 7 µg/mL | IC50 [2]: 0.312 µg/mL (≈ 0.971 µM)
Structure (SMILES): CC(C)c1ccc2nc(NC(=O)c3ccc(C#N)cc3)sc2c1
IC50 [1]: > 7 µg/mL | % Inhibition (Schistosoma mansoni): 0% | IC50 (Trypanosoma cruzi): > 7 µg/mL | % Inhibition (Onchocerca lienalis): 0%

IC50 (Leishmania infantum): > 14.1 µg/mL | IC50 (Plasmodium falciparum K1): 2.18 µg/mL (≈ 4.63 µM) | IC50 [2]: > 14.1 µg/mL
Structure (SMILES): O=S(=O)(NCC(c1cccnc1)N1CCN(Cc2ccccc2)CC1)c1ccc(Cl)cc1 (configuration not stated)
IC50 [1]: > 14.1 µg/mL | % Inhibition (Schistosoma mansoni): 0% | IC50 (Trypanosoma cruzi): 0.633 µg/mL (≈ 1.34 µM) | % Inhibition (Onchocerca lienalis): 0%

IC50 (Leishmania infantum): 4.22 µg/mL (≈ 9.49 µM) | IC50 (Plasmodium falciparum K1): 4.01 µg/mL (≈ 9.02 µM) | IC50 [2]: 0.396 µg/mL (≈ 0.891 µM)
Structure (SMILES): CCOC(=O)c1c(NC(=O)C2COc3ccccc3O2)sc2c1CC(C)(C)NC2(C)C (configuration not stated)
IC50 [1]: 5.73 µg/mL (≈ 12.9 µM) | % Inhibition (Schistosoma mansoni): 91.7% | IC50 (Trypanosoma cruzi): 4.1 µg/mL (≈ 9.22 µM) | % Inhibition (Onchocerca lienalis): 0%
